In ChEMBL document CHEMBL1125826, “Synthesis and biological activity of 5-amino- and 5-hydroxyquinolones, and the overwhelming influence of the remote N1-substituent in determining the structure-activity relationship” (1991):
≈ marks a conversion by molar mass, not a printed value.

Columns and labels:
Assay type in all cases: functional
Enterobacter cloacae = experiment: Antibacterial activity was determined against gram negative organism, Enterobacter cloacae MA2646; conditions: Enterobacter cloacae; read-out: MIC
Escherichia coli [1] = experiment: Antibacterial activity was determined against gram negative organism, Escherichia coli vogel; conditions: Escherichia coli; read-out: MIC
How it was run: (§1)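 MIC (µg/mL) by standard microtitration against a panel of 10 Gram-positive and Gram-negative organisms; values averaged from multiple experiments.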

[2] = (§2) MIC ratio measured as the mean MICs of gram-negative bacteria
How it was run: (§3)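 Geometric mean of the microtitration MICs (µg/mL) over the Gram-negative organisms, and separately over the Gram-positive organisms, of the 10-strain panel; individual MICs averaged from multiple experiments.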

Klebsiella pneumoniae = experiment: Antibacterial activity was determined against gram negative organism, Klebsiella pneumoniae MGH-2; conditions: Klebsiella pneumoniae; read-out: MIC; how it was run: as §1
Pseudomonas aeruginosa = experiment: Antibacterial activity was determined against gram negative organism, Pseudomonas aeruginosa UI-18; conditions: Pseudomonas aeruginosa; read-out: MIC; how it was run: as §1
Bacteria [3] = experiment: Antibacterial activity was determined against gram negative organism, Providencia rettgeri. M1771; conditions: Bacteria; read-out: MIC; how it was run: as §1
Streptococcus pneumoniae [4] = experiment: (§4) Antibacterial activity was determined against gram positive organism, Streptococcus pneumoniae SV-1
How it was run: (§5)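 Broth microtitration MIC against a panel of 10 Gram-positive and Gram-negative organisms; MIC in µg/mL, averaged over multiple experiments.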

Enterococcus faecalis = experiment: Antibacterial activity was determined against gram positive organism, Streptococcus faecalis MGH-2; conditions: Enterococcus faecalis; read-out: MIC; how it was run: as §1
Streptococcus pyogenes [5] = experiment: Antibacterial activity was determined against gram positive organism, Streptococcus pyogenes C203; conditions: Streptococcus pyogenes; read-out: MIC; how it was run: as §1
Staphylococcus aureus [6] = experiment: (§6) Antibacterial activity was determined against gram positive organism, Staphylococcus aureus H228; how it was run: as §5
Staphylococcus aureus [7] = experiment: (§7) Antibacterial activity was determined against gram positive organism, Staphylococcus aureus UC76; how it was run: as §5
[8] = (§8) MIC ratio measured as the mean MICs of gram-positive bacteria; how it was run: as §3
[9] = molecular target: T1, DNA gyrase (Escherichia coli) (UniProt P0AES6+P0AES4); experiment: Minimum inhibitory concentration against Escherichia coli DNA-gyrase supercoiling assay
Escherichia coli [10] = experiment: The in vivo potency was determined in female charles river CD-1 mice infected with Escherichia coli after peroral administration; conditions: Escherichia coli, po; read-out: PD50
How it was run: (§9)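 Acute lethal systemic infection in female CD-1 mice, 16 mice per route; single dose given orally by gavage at the time of challenge; median protective dose (PD50, mg/kg) determined.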

Escherichia coli [11] = experiment: The in vivo potency was determined in female charles river CD-1 mice infected with Escherichia coli after sc administration; conditions: Escherichia coli, sc; read-out: PD50
How it was run: (§10)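 Acute lethal systemic infection in female CD-1 mice, 16 mice per route; single subcutaneous dose given at the time of challenge; median protective dose (PD50, mg/kg) determined.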

Staphylococcus aureus [12] = experiment: as §6; conditions: Staphylococcus aureus; read-out: MIC; how it was run: as §1
Streptococcus pneumoniae [13] = experiment: as §4; conditions: Streptococcus pneumoniae; read-out: MIC; how it was run: as §1
Staphylococcus aureus [14] = experiment: as §7; how it was run: as §1; remark: listed apart in the source
[15] = molecular target: T1, DNA gyrase (Escherichia coli); experiment: Minimum inhibitory concentration against Escherichia coli DNA-gyrase in supercoiling assay
Bacteria [16] = experiment: as §2; how it was run: as §3
Bacteria [17] = experiment: as §8; how it was run: as §3
Streptococcus pneumoniae [18] = experiment: The in vivo potency was determined in female charles river CD-1 mice infected with Streptococcus pneumoniae after peroral administration; conditions: Streptococcus pneumoniae, po; read-out: PD50; how it was run: as §9
Streptococcus pneumoniae [19] = experiment: The in vivo potency was determined in female charles river CD-1 mice infected with Streptococcus pneumoniae after sc administration; conditions: Streptococcus pneumoniae, sc; read-out: PD50; how it was run: as §10
Streptococcus pyogenes [20] = experiment: The in vivo potency was determined in female charles river CD-1 mice infected with Streptococcus pyogenes after peroral administration; conditions: Streptococcus pyogenes, po; read-out: PD50; how it was run: as §9
Streptococcus pyogenes [21] = experiment: The in vivo potency was determined in female charles river CD-1 mice infected with Streptococcus pyogenes after sc administration; conditions: Streptococcus pyogenes, sc; read-out: PD50; how it was run: as §10

| Structure (SMILES) | MIC (Enterobacter cloacae) [µg/mL] | MIC (Escherichia coli [1]) [µg/mL] | Ratio [2] | MIC (Klebsiella pneumoniae) [µg/mL] | MIC (Pseudomonas aeruginosa) [µg/mL] | MIC (Bacteria [3]) [µg/mL] | MIC (Streptococcus pneumoniae [4]) [µg/mL] | MIC (Enterococcus faecalis) [µg/mL] | MIC (Streptococcus pyogenes [5]) [µg/mL] | MIC (Staphylococcus aureus [6]) [µg/mL] | MIC (Staphylococcus aureus [7]) [µg/mL] | Ratio [8] | ED50 (Escherichia coli [10]) [mg/kg] | ED50 (Escherichia coli [11]) [mg/kg] | MIC (Staphylococcus aureus [12]) [µg/mL] | MIC (Streptococcus pneumoniae [13]) [µg/mL] | also measured |
| --- | --- | --- | --- | --- | --- | --- | --- | --- | --- | --- | --- | --- | --- | --- | --- | --- | --- |
| CCn1cc(C(=O)O)c(=O)c2cc(F)c(N3CCNCC3)cc21 [NORFLOXACIN] | 0.1 (≈ 0.313 µM) | 0.025 (≈ 0.0783 µM) | 0.057 | 0.05 (≈ 0.157 µM) | 0.2 (≈ 0.626 µM) | 0.025 (≈ 0.0783 µM) | 1.6 (≈ 5.01 µM) | 1.6 (≈ 5.01 µM) | 0.8 (≈ 2.51 µM) | 0.8 (≈ 2.51 µM) | 0.05 (≈ 0.157 µM) | 0.61 | – | – | – | – | – |
| CC1CN(c2cc3c(c(N)c2F)c(=O)c(C(=O)O)cn3-c2ccc(F)cc2F)CCN1 (stereo not drawn) | 0.2 (≈ 0.463 µM) | 0.1 (≈ 0.231 µM) | 0.3 | 0.2 (≈ 0.463 µM) | 1.6 (≈ 3.7 µM) | 0.4 (≈ 0.925 µM) | 0.2 (≈ 0.463 µM) | 0.4 (≈ 0.925 µM) | 0.4 (≈ 0.925 µM) | 0.2 (≈ 0.463 µM) | 0.05 (≈ 0.116 µM) | 0.2 | – | – | – | – | MIC [9]: 2.5 µg/mL (≈ 5.78 µM) |
| Nc1c(F)c(N2CCC(N)C2)c(Cl)c2c1c(=O)c(C(=O)O)cn2C1CC1 (stereo not drawn) | 0.025 (≈ 0.0657 µM) | 0.025 (≈ 0.0657 µM) | 0.076 | 0.05 (≈ 0.131 µM) | 0.8 (≈ 2.1 µM) | 0.1 (≈ 0.263 µM) | – | 0.1 (≈ 0.263 µM) | 0.1 (≈ 0.263 µM) | – | – | 0.076 | 6 | 1 | 0.1 (≈ 0.263 µM) | 0.1 (≈ 0.263 µM) | MIC (Staphylococcus aureus [14]): 0.025 µg/mL (≈ 0.0657 µM) |
| Nc1c(F)c(N2CCC(N)C2)c(F)c2c1c(=O)c(C(=O)O)cn2C1CC1 (stereo not drawn) | 0.006 (≈ 0.0165 µM) | 0.006 (≈ 0.0165 µM) | – | 0.013 (≈ 0.0357 µM) | 0.1 (≈ 0.274 µM) | 0.025 (≈ 0.0686 µM) | – | 0.05 (≈ 0.137 µM) | 0.025 (≈ 0.0686 µM) | – | – | – | 2 | 1 | 0.05 (≈ 0.137 µM) | 0.025 (≈ 0.0686 µM) | MIC [15]: 0.5 µg/mL (≈ 1.37 µM); Geometric mean MIC over Gram-negative bacteria (µg/mL) (Bacteria [16]): 0.016; Geometric mean MIC over Gram-positive bacteria (µg/mL) (Bacteria [17]): 0.029; ED50 (Streptococcus pneumoniae [18]): 28 mg/kg; ED50 (Streptococcus pneumoniae [19]): 8 mg/kg; ED50 (Streptococcus pyogenes [20]): 20 mg/kg; ED50 (Streptococcus pyogenes [21]): 9 mg/kg; MIC (Staphylococcus aureus [14]; Staphylococcus aureus, read-out: MIC): 0.013 µg/mL (≈ 0.0357 µM) |
